Results from PubChem BioAssay AID624466 (The Scripps Research Institute Molecular Screening Center, 2012).
Out of some 360,000 compounds screened, about 5,400 (1.5%) were called active. The entries come from a sample that favours actives as a whole. Values without a mark were called inactive.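 The calls were made as follows: active = inhibition above a per-plate cutoff, the mean inhibition of test compounds on that plate plus 3 SD (cut at about 49% in these data); inactive = the rest.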

target: Trace amine-associated receptor 1 (Homo sapiens) (UniProt Q96RJ0); assay: human TAAR1 antagonists, primary screen, Fluo-8 calcium fluorescence, CHO RD-HGA16 cells (AID 624466); conditions: CHO RD-HGA16 TAAR1, Fluo-8 calcium fluorescence, antagonist; at 3 µM; hits give high values;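 also: 0% = DMSO plus EC80 beta-PEA response and 100% = DMSO alone without agonist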
Outline: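 Material: CHO RD-HGA16 cells bearing hTAAR1; compound dosing: one-point dosing, 3 µM nominal final; schedule: dye loading 75 min at 37 °C, then 30 min room temperature; measured by: calcium fluorescence with Fluo-8; control set: vehicle and agonist controls; replication: n of 1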

Chain of Trace amine-associated receptor 1 (Homo sapiens) (Q96RJ0 whole entry, looked up): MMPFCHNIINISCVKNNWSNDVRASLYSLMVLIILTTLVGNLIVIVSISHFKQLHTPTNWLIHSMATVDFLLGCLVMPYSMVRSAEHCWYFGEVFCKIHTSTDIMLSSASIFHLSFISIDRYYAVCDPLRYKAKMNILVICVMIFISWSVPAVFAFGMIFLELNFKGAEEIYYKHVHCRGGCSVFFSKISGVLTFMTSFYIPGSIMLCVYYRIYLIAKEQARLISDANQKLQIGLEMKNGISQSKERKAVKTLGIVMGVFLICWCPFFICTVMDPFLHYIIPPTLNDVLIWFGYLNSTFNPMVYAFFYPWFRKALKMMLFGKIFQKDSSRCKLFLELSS

Question: How did the inhibition turn out when CN(Cc1ccccc1)C(=O)[C@@H]1CCCN1C(=O)[C@@H]1CCCN1C(=O)c1c(F)cccc1F was run?
Answer: The inhibition was -1.21%.

Question: N#Cc1ccc(C(C(=O)NCc2ccccc2)n2c(=O)c(-c3ccco3)nc3ccccc32)cc1 (stereo unspecified) was tested. Which inhibition did it give?
Answer: Its inhibition is -2.89%.

Question: Which inhibition does the source give for CC(C)(C)C(c1nc2ccccc2[nH]1)n1c(Cc2csc3ccccc23)nc2ccccc21 (stereo unspecified) here?
Answer: Its inhibition is 11.6%.

Question: How did the inhibition turn out when N#Cc1cccc(NC(=O)COC(=O)c2ccccc2C(=O)c2ccc(Cl)c([N+](=O)[O-])c2)c1 was run?
Answer: Its inhibition is 71.8% (active).

Question: For CCc1nc2oc3ccccc3c(=O)c2c(=O)n1Cc1ccc(OC)cc1, which inhibition is on record?
Answer: The inhibition was 3.24%.

Question: CN1/C(=C\C(=O)c2oc3ccccc3c2N)C(C)(C)c2ccccc21 was tested. Which inhibition did it give?
Answer: Its inhibition is 51.5% (active).

Question: How did the inhibition turn out when Cc1nc2ccc(NC(=O)N3CCC(c4ccccc4)C3)cc2nc1C (stereo unspecified) was run?
Answer: The inhibition was -3.01%.

Question: With Cc1ccc2oc(=O)ccc2c1 as the compound, how does the inhibition read?
Answer: The inhibition was 2.03%.

Question: Which inhibition does the source give for O=C(N/N=C/c1ccccn1)c1cccc(NC(=O)c2ccc(Cl)cc2)c1 here?
Answer: The inhibition was 56.6% (active).

Question: How did the inhibition turn out when CCOCCCN1C(=O)CN(C2CCCCC2)C(=O)C1c1ccc(OCC)c(OC)c1 (stereo unspecified) was run?
Answer: Its inhibition is 11.2%.

Question: O=C(Nc1ccc(F)cc1)C(CCc1ccccc1)N1CCN(CC(=O)N2CCCC2)CC1 (stereo unspecified) was tested. Which inhibition did it give?
Answer: Its inhibition is 4.42%.

Question: How did the inhibition turn out when CSCCC(NC(=O)COc1ccccc1)C(=O)OCCOc1ccc(Br)cc1 (stereo unspecified) was run?
Answer: Its inhibition is 55.7% (active).

Question: For C[C@H](O)[C@@H]1CN2CCc3ccc(-c4ccc5c(c4)OCO5)cc3[C@@H]2C[C@@H]1N(C)C(=O)C1CCCCC1, which inhibition is on record?
Answer: The inhibition was -24.1%.

Question: How did the inhibition turn out when CC(C)NC(=O)N1Cc2cc(C(=O)NCC(F)(F)F)nc(-c3cccc(-c4cc5ccccc5o4)c3)c2[C@@H]1CCO was run?
Answer: The inhibition was 51.9% (active).

Question: CCOC(=O)N1CCN(C(=O)C[C@H]2C[C@@]3(C(=O)OC)C(=C[C@H](C4CCCC4)O[C@@H]3C)N(Cc3ccccc3)C2=O)CC1 was tested. Which inhibition did it give?
Answer: The inhibition was -6.31%.

Question: Which inhibition does the source give for COc1ccc(CNC(=O)COc2ccccc2C(=O)c2cnn(-c3ccccc3)c2)cc1OC here?
Answer: Its inhibition is 54% (active).

Question: With Cc1ccc(C)c(S(=O)(=O)N2CCN(CC(=O)Nc3ccc([N+](=O)[O-])cc3)CC2)c1 as the compound, how does the inhibition read?
Answer: The inhibition was 28.5%.

Question: For Cc1cc(NC(=O)COC(=O)c2ccc(F)c(S(=O)(=O)N3CCOCC3)c2)no1, which inhibition is on record?
Answer: Its inhibition is -19.8%.

Question: How did the inhibition turn out when CCNS(=O)(=O)c1ccc(CCC(=O)N2CCN(c3cc(Cl)ccc3C)CC2)cc1 was run?
Answer: The inhibition was 65.9% (active).

Question: Which inhibition does the source give for Nc1[nH]c(C(=O)c2ccccc2)c(-c2ccncc2)c1C(=O)NCc1cccc2ccccc12 here?
Answer: The inhibition was 36.1%.

Question: With O=C(N/N=C/c1ccccc1O)/C(=C/c1ccccc1)CCO as the compound, how does the inhibition read?
Answer: Its inhibition is 12.2%.

Question: Which inhibition does the source give for O=C(NCCN1CCOCC1)c1ccc2c(c1)N(Cc1cccc(Cl)c1)C(=O)c1ccccc1S2(=O)=O here?
Answer: Its inhibition is -0.54%.

Question: With CCOC(=O)N1CCC(=NNC(N)=O)CC1 as the compound, how does the inhibition read?
Answer: Its inhibition is 5.25%.

Question: Which inhibition does the source give for CCOc1cc(/C=N/NC(=O)c2cc(-c3ccccc3)nc3ccccc23)ccc1O here?
Answer: Its inhibition is 51.5% (active).

Question: With Cc1ccc(Cn2c(C)c(C(=O)NCc3ccccc3C(F)(F)F)sc2=O)cc1 as the compound, how does the inhibition read?
Answer: The inhibition was 24%.

Question: How did the inhibition turn out when Cc1ccc(-c2nnc(SCC(=O)N/N=C/c3cccs3)n2-c2ccc(C)cc2)cc1 was run?
Answer: Its inhibition is 7.24%.

Question: Which inhibition does the source give for O=C(C1CCCN(S(=O)(=O)c2ccccc2)C1)N1CCN(c2ccc(F)cc2)CC1 (stereo unspecified) here?
Answer: The inhibition was -6.96%.

Question: With CC[C@H](C)[C@H]1CNC(=O)C(=O)N1CC1CCN(CCc2ccc(OC)c(OC)c2)CC1 as the compound, how does the inhibition read?
Answer: Its inhibition is 9.23%.

Question: For Cc1cc(C)c([N+](=O)[O-])cc1-c1ccc(/C=N/NC(=O)c2nonc2N)o1, which inhibition is on record?
Answer: The inhibition was 52% (active).

Question: With O=C(Nc1ccc(S(=O)(=O)N2CCOCC2)cc1)C1CCN(S(=O)(=O)c2ccc(Cl)cc2)CC1 as the compound, how does the inhibition read?
Answer: The inhibition was 8.67%.

Question: How did the inhibition turn out when CSCCC(C(=O)NC(C)(C)C)n1c(-c2ccccc2)nc2ccccc21 (stereo unspecified) was run?
Answer: Its inhibition is -24.9%.

Question: With COc1cc(OC)cc(C(=O)OCC(=O)Nc2sccc2C(N)=O)c1 as the compound, how does the inhibition read?
Answer: Its inhibition is 63% (active).

Question: Which inhibition does the source give for O=C(NCc1ccccc1)[C@H]1CCCN1C(=O)[C@@H]1CCCN1C(=O)c1ccc(Cl)cc1Cl here?
Answer: Its inhibition is -4.49%.

Question: O=C1NC[C@H](Cc2ccc(O)cc2)N(C[C@H]2CCCN2C[C@H](Cc2ccccc2)N2C[C@H](Cc3ccccc3)N(CCc3ccccc3)C(=O)C2=O)C1=O was tested. Which inhibition did it give?
Answer: Its inhibition is -19.2%.

Question: How did the inhibition turn out when O=C(NCc1ccccc1)[C@@H]1CCCN1C(=O)[C@@H](NS(=O)(=O)c1ccc(F)cc1F)C1CCCCC1 was run?
Answer: Its inhibition is 7.07%.

Question: How did the inhibition turn out when CCC(C(=O)OCC(=O)Nc1ccccc1-c1ccccc1)c1ccccc1 (stereo unspecified) was run?
Answer: The inhibition was 36.7%.

Question: For O=C1/C(=C/c2cccs2)SC(=S)N1C1CCS(=O)(=O)C1 (stereo unspecified), which inhibition is on record?
Answer: The inhibition was -5.52%.

Question: O=C(Nc1ccccc1)c1ccc2nsnc2c1 was tested. Which inhibition did it give?
Answer: Its inhibition is -3.37%.

Question: How did the inhibition turn out when CC(C)c1ccc(C=NNc2ccc([N+](=O)[O-])cn2)cc1 was run?
Answer: Its inhibition is 17.1%.

Question: How did the inhibition turn out when Cc1c(C(=O)Nc2ccccc2Cl)oc2ccc(S(=O)(=O)N3CCC4(CC3)OCCO4)cc12 was run?
Answer: Its inhibition is 46.8%.

Question: For CC(=O)Nc1ccc(NC(=O)COC(=O)C2CCC(C(C)(C)C)CC2)cc1 (stereo unspecified), which inhibition is on record?
Answer: The inhibition was 65.2% (active).

Question: Which inhibition does the source give for Cn1c(=O)n(C)c(=O)n(CC(=O)N2CCCCC2)c1=O here?
Answer: Its inhibition is -10.7%.

Question: How did the inhibition turn out when COCCNC(=S)Nc1cc(S(=O)(=O)N2CCOCC2)ccc1N1CCCCC1 was run?
Answer: Its inhibition is -23.6%.

Question: CCOc1ccc(NC(=O)N2CCN(CC)CC2)cc1 was tested. Which inhibition did it give?
Answer: The inhibition was 13.8%.

Question: With Nc1nonc1-n1nnc(C(=O)N/N=C/C2CCCCC2)c1-c1ccccc1 as the compound, how does the inhibition read?
Answer: Its inhibition is -20.6%.

Question: With CCC(C(=O)NC(C)(C)C)n1c(-c2ccccc2)nc2ccccc21 (stereo unspecified) as the compound, how does the inhibition read?
Answer: The inhibition was -9.33%.

Question: How did the inhibition turn out when CC(=O)c1ccc(NC(=O)c2cc(-c3cccs3)on2)cc1 was run?
Answer: The inhibition was 5.25%.

Question: Which inhibition does the source give for CCOc1ccc(CCN2C(=O)C(=O)N([C@@H](Cc3ccc(O)cc3)CN3CCC[C@H]3CN3C(=O)C(=O)NC[C@@H]3CC(C)C)C[C@@H]2Cc2ccccc2)cc1 here?
Answer: The inhibition was -8.01%.

Question: COc1ccc(CNC(=O)COc2cccnc2[N+](=O)[O-])cc1 was tested. Which inhibition did it give?
Answer: Its inhibition is -4.68%.

Question: How did the inhibition turn out when COC(=O)[C@]12C[C@H](CC(=O)N3CCN(C(=O)C4CC4)CC3)C(=O)N(Cc3ccc4c(c3)OCO4)C1=C[C@H](C(C)(C)C)O[C@@H]2C was run?
Answer: Its inhibition is 1.35%.

Question: How did the inhibition turn out when COc1ccc(C(=O)Nc2cccc(/C=C(/CCC(=O)O)c3nc4ccccc4s3)c2)cc1 was run?
Answer: Its inhibition is 57.2% (active).

Question: COc1cc(NS(=O)(=O)c2ccc(N/C=C(\C=O)c3nc4cc(Cl)ccc4o3)cc2)nc(OC)n1 was tested. Which inhibition did it give?
Answer: The inhibition was 16.2%.

Question: Cc1cccc(NC(=O)C2CCN(S(=O)(=O)c3cccc4cccnc34)CC2)c1 was tested. Which inhibition did it give?
Answer: Its inhibition is 32.8%.

Question: Which inhibition does the source give for CCC(C)c1ccc(NC(=O)COC(=O)C2CCCC2)cc1 (stereo unspecified) here?
Answer: The inhibition was 5.25%.

Question: Which inhibition does the source give for S=C(NCCc1ccccc1)N1CCn2cccc2C1c1ccncc1 (stereo unspecified) here?
Answer: Its inhibition is 76.5% (active).

Question: For C=CCNC(=S)N1CCc2[nH]c3ccccc3c2C1, which inhibition is on record?
Answer: The inhibition was -0.9%.
